ChEMBL document CHEMBL1130822, “Synthesis and biological evaluation of new tetrahydronaphthalene derivatives as thromboxane receptor antagonists” (Bioorg Med Chem Lett, 1998)

Assays:
Cavia porcellus = organism: Cavia porcellus; assay: Compound was tested for inhibition of U-46,619 induced increase in tracheal pressure of guinea pigs; type: functional, Trachea; settings: for ED50: Cavia porcellus, Trachea, read-out: ID50
In short: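 Compound given i.v. to guinea pigs; tracheal pressure rise evoked with U46619 by the Konzett–Rossler technique; ID50 expressed in μg/kg.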

Homo sapiens = organism: Homo sapiens; assay: Compound was tested for inhibition of U-46,619 induced aggregation of human platelets; type: functional
In short: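 Human platelet-rich plasma aggregated with the TP-receptor agonist U46619, with and without compound; inhibition of aggregation measured and IC50 expressed in μM.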

Oryctolagus cuniculus = organism: Oryctolagus cuniculus; assay: Compound was tested for inhibition of U-46,619 induced contraction of isolated rabbit saphenous vein; type: functional; settings: for Kb: Oryctolagus cuniculus, Saphenous vein, read-out: pA2 (converted)
In short: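 Isolated rabbit saphenous vein rings contracted with increasing U46619 concentrations in the absence or presence of compound; antagonism quantified as pA2 values.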

Row | Compound | IC50 (Homo sapiens; Homo sapiens) [µM] | IC50 (Homo sapiens) [µM] | ED50 (Cavia porcellus) [mg/kg] | Kb (Oryctolagus cuniculus) [µM] | ID50 (Cavia porcellus) [mg/kg] | pA2 (Oryctolagus cuniculus)
1 | O=C(O)CC/C=C\C[C@@H]1CO[C@H](c2ccccc2Cl)O[C@@H]1c1ccccc1O | 0.013 |  | 0.0007 | 0.00251 |  | 
2 | Cc1ccc2c(c1CCC(=O)O)CCC(NS(=O)(=O)c1ccc(Cl)cc1)C2 (stereo in doubt) |  | 0.23 |  |  | 0.035 | 
3 | Cc1ccc2c(c1CCC(=O)O)CCC(NS(=O)(=O)c1ccc(Cl)cc1)C2 (stereo in doubt; 2a (l)) |  | 0.78 |  |  | 0.015 | 8.2

More lines, main results first:

Row | IC50 (Homo sapiens; Homo sapiens) [µM] | IC50 (Homo sapiens) [µM] | Compound | ED50 (Cavia porcellus) [mg/kg] | Kb (Oryctolagus cuniculus) [µM] | ID50 (Cavia porcellus) [mg/kg] | pA2 (Oryctolagus cuniculus)
4 | 0.38 |  | O=C(O)CCn1c2c(c3ccccc31)CC(NS(=O)(=O)c1ccc(F)cc1)CC2 (single isomer, unassigned) [RAMATROBAN] | 0.017 | 0.0126 |  | 
5 |  | 0.33 | Cc1ccc2c(c1CCC(=O)O)CCC(NS(=O)(=O)c1ccc(Cl)cc1)C2 (stereo in doubt; 2a) |  |  | 0.031 | 8.9
